SIRT5 block: blocks human SIRT5 desuccinylation of peptide; Q9NXA8; Purified SirT5, succinyl-peptide AMC, trypsin-coupled fluorescence; inhibition, % at 15 µM; hit rate 1.1% among 330,000; AID 652115; in the data active = inhibition above about 15%
Target sequence (Q9NXA8 whole entry, looked up): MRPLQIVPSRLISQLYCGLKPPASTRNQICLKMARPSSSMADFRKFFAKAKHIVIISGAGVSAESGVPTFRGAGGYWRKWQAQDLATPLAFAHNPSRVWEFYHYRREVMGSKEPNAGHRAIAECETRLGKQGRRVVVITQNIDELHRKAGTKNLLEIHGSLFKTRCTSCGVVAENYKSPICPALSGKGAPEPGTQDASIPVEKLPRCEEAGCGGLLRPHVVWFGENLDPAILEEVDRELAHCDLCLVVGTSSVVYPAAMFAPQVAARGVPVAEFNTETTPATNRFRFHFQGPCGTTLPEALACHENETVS
PDI inh: inhibitors of human protein disulfide isomerase. inhibition, % at 10 µM. PDI insulin aggregation turbidity, A650, 90 min. hit rate 0.052% among 350,000. AID 588391;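 active = mean inhibition across replicates of 30% or more, whatever share of single replicates reach that level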
ERp5 block: ERp5 (human) disulfide isomerase inhibition; ERp5 insulin aggregation, absorbance 650 nm, 90 min; inhibition, % at 9.99 µM; hit rate 0.05% among 350,000; AID 651711;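 active = mean replicate inhibition above about 25%, with every replicate also reaching it, limit read from the data, passing the limit was not always enough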
FN deposit inh: fibronectin deposition inhibition | AH1F fibroblasts, Alexa488-fibronectin deposition fluorescence, overnight | inhibition, % at 12.6 µM | hit rate 0.086% among 350,000 | AID 743247;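 active = mean inhibition across replicates of 30% or more, regardless of how many single replicates reach that level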;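 also: positive control wells lacked labelled fibronectin entirely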
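Assay system: AH1F fibroblasts / Quantity: 10000 cells per well / Medium: DMEM plus 2% serum, read in PBS / Reagent: labelled fibronectin 24 nM / Dosing: single dose, pinned / Times: 1 h cell attachment, overnight exposure to compound and label / Signal: fluorescence, ex 485 nm, em 525 nm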
MLL AF4-AF9 inh: blocks AF4 peptide binding to human AF9. P42568. AlphaScreen, biotin-AF4 peptide binding to FLAG-AF9. inhibition, % at 10 µM. hit rate 0.47% among 350,000. AID 651704;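 active = every replicate reaching a set inhibition limit, whatever the replicate mean, cut at about 25% in these data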;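 also: 0% = plate neutral control median and 100% = total signal loss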
Starred values were filed as active, the others as inactive. In the library only some 1.3% were active in any assay of this set; here they are far more common.

Results for Cn1c(N)c(C(=O)COC(=O)COc2ccccc2Cl)c(=O)n(C)c1=O ?
SIRT5 block: 4.2; PDI inh: -8.2; ERp5 block: 2.4; FN deposit inh: 2.0; MLL AF4-AF9 inh: -15.9

What do the screens show for `Cn1cccc1P(=O)(c1cccn1C)c1cccn1C`?
SIRT5 block: 0.9; PDI inh: 8.2; ERp5 block: 2.3; MLL AF4-AF9 inh: 6.3

Results for COC(=O)c1nc(Cl)c(Cl)c(N)c1Cl ?
SIRT5 block: 16.6*; PDI inh: 2.0; ERp5 block: -3.3; FN deposit inh: 3.5; MLL AF4-AF9 inh: -1.8

What do the screens show for `O=C(Nc1ccnn1C1CCN(C2CCCC2)CC1)c1ccccc1Cl`?
SIRT5 block: 27.5*; PDI inh: 4.1; ERp5 block: 1.2; FN deposit inh: 6.6; MLL AF4-AF9 inh: -1.9

Results for COc1cccc(N=Nc2c(=O)[nH]n3c(=O)cc(C)[nH]c23)c1 ?
PDI inh: 8.3

Results for Cc1cc2cc(CNC(=O)COc3ccccc3)ccc2n1C ?
SIRT5 block: -7.5; PDI inh: 10.8; ERp5 block: -11.8; FN deposit inh: 3.6; MLL AF4-AF9 inh: -8.7

Results for O=C(O)COc1ccc(/C=N/NC(=O)c2ccc(-c3csc(Nc4ccc(Cl)cc4)n3)cc2)cc1 ?
SIRT5 block: 28.4*; PDI inh: -2.0; ERp5 block: -5.1; FN deposit inh: -4.6; MLL AF4-AF9 inh: 0.3

What do the screens show for `Cc1cccc(NC(=O)Nc2ccc(S(=O)(=O)Nc3onc(C)c3C)cc2)c1`?
SIRT5 block: 8.2; PDI inh: -7.2; ERp5 block: 6.1; FN deposit inh: 36.6*; MLL AF4-AF9 inh: 0.2

Results for Clc1cccc(/C=N\Nc2nccs2)c1 ?
SIRT5 block: -5.2; PDI inh: -2.6; ERp5 block: -9.1; FN deposit inh: -0.7

Results for O=C(C[C@@H]1C[C@@H]2c3cc(NS(=O)(=O)c4ccc(F)cc4)ccc3O[C@@H]2[C@@H](CO)O1)NCc1ccc(-c2ccccc2)cc1 ?
SIRT5 block: -2.4; ERp5 block: 10.6; MLL AF4-AF9 inh: 1.4

Results for O=C(c1ccc(N2CCN(C(=O)c3cccc(F)c3)CC2)cc1)c1cccc(F)c1 ?
SIRT5 block: 2.5; PDI inh: 6.3; ERp5 block: 1.7; FN deposit inh: -4.9; MLL AF4-AF9 inh: -1.4

How did C[C@H]1CCCCO[C@H](CN(C)S(=O)(=O)c2ccc(Cl)cc2)[C@@H](C)CN([C@@H](C)CO)C(=O)c2cc(NS(=O)(=O)c3ccc(F)cc3)ccc2O1 do in these assays?
SIRT5 block: 23.5*; ERp5 block: -3.3; FN deposit inh: -7.0; MLL AF4-AF9 inh: -2.2

What do the screens show for `C[C@@H]1CCCCO[C@H](CN(C)S(=O)(=O)c2ccc(F)cc2)[C@H](C)CN([C@H](C)CO)C(=O)c2cc(NS(=O)(=O)c3ccc(Cl)cc3)ccc2O1`?
SIRT5 block: 9.9; ERp5 block: -0.3; FN deposit inh: -3.3; MLL AF4-AF9 inh: 1.6

Results for CCCCCCCCN1C(=O)[C@H](CC(=O)NCC2CCCCC2)C[C@@]2(C(=O)OCC)CCC=C12 ?
SIRT5 block: 21.8*; ERp5 block: -0.9; FN deposit inh: 2.9; MLL AF4-AF9 inh: -1.6

How did CN(C)C(=O)CCc1ccc2c3c([nH]c2c1)[C@]1(C)[C@@H](C(=O)N2CCCCC2)C[C@H](CC(=O)NC(C)(C)C)C(=O)N1CC3 do in these assays?
SIRT5 block: 7.1; PDI inh: 3.3; ERp5 block: 4.9; FN deposit inh: -0.1; MLL AF4-AF9 inh: 0.4

How did COc1ccc(-c2nn(CCC(=O)O)cc2/C=C2\SC(N)=NC2=O)cc1OC do in these assays?
SIRT5 block: 27.9*; PDI inh: -8.2; ERp5 block: -2.9; FN deposit inh: 13.6; MLL AF4-AF9 inh: 2.5

What do the screens show for `COc1ccccc1NC(=O)CCCCC(=O)Nc1ccccc1OC`?
SIRT5 block: 16.1*; PDI inh: -5.1; ERp5 block: 1.5; FN deposit inh: 6.5; MLL AF4-AF9 inh: 4.4

What do the screens show for `C=C1c2cccc(O)c2C(=O)C2C(=O)[C@]3(O)C(=O)C(C(N)=O)C(=O)[C@@H](N(C)C)[C@@H]3[C@@H](O)[C@H]12` (stereo partly specified)?
SIRT5 block: 45.7*; PDI inh: 14.2; ERp5 block: 0.6; MLL AF4-AF9 inh: 3.5

Results for COc1ccccc1NC(=O)NCC(=O)Nc1ccc(F)c(F)c1 ?
PDI inh: 3.5

How did O=C(Nc1ncc(S(=O)(=O)c2ccc([N+](=O)[O-])cc2)s1)c1ccccc1F do in these assays?
SIRT5 block: 21.6*; PDI inh: -6.1; ERp5 block: 18.9; FN deposit inh: -1.6; MLL AF4-AF9 inh: 5.5

How did CCOC(=O)c1cnc2ccc(OC)cc2c1Nc1ccc2c(c1)OCCO2 do in these assays?
PDI inh: 3.6

How did CC(=O)Nc1ccc2c(c1)CC(=O)N(C)C[C@@H](C)[C@@H](CN(C)S(C)(=O)=O)O2 do in these assays?
FN deposit inh: 1.7

Results for CCC(=O)N1C[C@@H](C)[C@@H](OC)CN(C)C(=O)c2ccc(NS(C)(=O)=O)cc2OC[C@@H]1C ?
SIRT5 block: -1.2; ERp5 block: -0.8; FN deposit inh: 0.4; MLL AF4-AF9 inh: -1.8

How did CN(C)C(=O)CSc1nnc([C@H](Cc2ccccc2)NC(=O)OC(C)(C)C)o1 do in these assays?
SIRT5 block: -2.1; PDI inh: 10.6; ERp5 block: 3.2; FN deposit inh: 5.5; MLL AF4-AF9 inh: 1.2

What do the screens show for `O=C(NC1CCCCC1)C1c2ccccc2OCC(=O)N1Cc1ccco1` (stereo unspecified)?
SIRT5 block: 16.4*; ERp5 block: 0.5; FN deposit inh: -4.8; MLL AF4-AF9 inh: 1.7

How did COC(=O)c1ccc2[nH]c(CO)c(-c3ccccc3)c2c1 do in these assays?
PDI inh: -5.7; ERp5 block: 5.1; FN deposit inh: -13.9; MLL AF4-AF9 inh: 1.9

What do the screens show for `C[C@H]1CCCCO[C@H](CN(C)Cc2ccc(C(F)(F)F)cc2)[C@@H](C)CN([C@@H](C)CO)C(=O)c2cc(N(C)C)ccc2O1`?
SIRT5 block: 3.7; ERp5 block: 4.8; MLL AF4-AF9 inh: 32.7*

What do the screens show for `C[C@@H](NC(=O)C[C@H]1CC[C@H]2[C@@H](COC[C@@H](O)CN2Cc2ccc(C(F)(F)F)cc2)O1)c1ccccc1`?
SIRT5 block: 16.7*; ERp5 block: -0.1; FN deposit inh: 15.0; MLL AF4-AF9 inh: -3.1

What do the screens show for `CCC(=O)Nc1ccc2c(c1)C(=O)N(C)[C@@H]1CC[C@@H](CC(=O)NCC3CC3)O[C@@H]1CO2`?
SIRT5 block: 2.5; ERp5 block: 47.9*; FN deposit inh: -5.2; MLL AF4-AF9 inh: -2.8

How did Cc1noc(C)c1-c1ccc(C(=O)Nc2cccc(NS(C)(=O)=O)c2)c2occc12 do in these assays?
SIRT5 block: -0.8; PDI inh: -61.6; ERp5 block: 2.9; FN deposit inh: 6.8; MLL AF4-AF9 inh: -4.8

How did CCCC#Cc1ccc([C@H]2[C@H](CO)N3C(=O)CN(C(=O)Cc4cccnc4)C[C@@H]23)cc1 do in these assays?
SIRT5 block: -3.3; ERp5 block: 7.0; MLL AF4-AF9 inh: -2.7

High-throughput results (PubChem)
